According to ChEMBL document CHEMBL3421608, “Discovery and optimization of a novel series of Dyrk1B kinase inhibitors to explore a MEK resistance hypothesis” (J Med Chem, 2015):
pIC50: −log10 of the molar value. In brackets after ≈: the same amount, converted by molar mass. Activity calls are given as the source filed them. No cut-off for these calls is given here.

Columns and labels:
[1] = molecular target: T1, Dual specificity tyrosine-phosphorylation-regulated kinase 1B (Homo sapiens, UniProt Q9Y463); test: Inhibition of human full length C-terminal c-Myc tagged Dyrk1B phosphorylation overexpressed in monkey COS1 cells after 5 hrs by ELISA; assay type: cell-based, COS-1
[2] = Intrinsic clearance in Wistar Han rat hepatocytes assessed per 10^6 cells; assay type: ADME, cell-based, Hepatocyte; details: read-out: CLH
Outline: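 Intrinsic clearance in Wistar Han rat hepatocytes, expressed as μL/min/1 × 10⁶ cells.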

[3] = Clearance in Wistar Han rat plasma at 2 umol/kg; assay type: ADME, cell-free
[4] = molecular target: Insulin-like growth factor 1 receptor (Homo sapiens, UniProt P08069); test: Inhibition of human recombinant N-terminal His6-tagged IGF-1R using fluorescence substrate after 80 mins by caliper off-chip incubation mobility shift assay
[5] = molecular target: Cyclin-dependent kinase 2 (Homo sapiens, UniProt P24941); test: Inhibition of human recombinant full length C-terminal His6-tagged CDK2 expressed in baculovirus infected Sf21 insect cells using fluorescence substrate after 60 mins by caliper off-chip incubation mobility shift assay
[6] = molecular target: T1, Dual specificity tyrosine-phosphorylation-regulated kinase 1B; test: Inhibition of recombinant Dyrk1B (unknown origin) using FITC-Asp-His-Thr-Gly-Phe-Leu-Thr-Glu-Tyr-Val-Ala-Thr-Arg-NH2 as substrate after 60 mins
[7] = Aqueous solubility of the compound at pH 7.4; assay type: physicochemical; details: buffer
[8] = Oral bioavailability in Wistar Han rat at 3 umol/kg; assay type: ADME, organism-based; details: in vivo
[9] = molecular target: T2, Dual specificity tyrosine-phosphorylation-regulated kinase 3 (Homo sapiens) (UniProt O43781); test: Inhibition of Dyrk3 (unknown origin) at 1 uM
T2 sequence (whole entry): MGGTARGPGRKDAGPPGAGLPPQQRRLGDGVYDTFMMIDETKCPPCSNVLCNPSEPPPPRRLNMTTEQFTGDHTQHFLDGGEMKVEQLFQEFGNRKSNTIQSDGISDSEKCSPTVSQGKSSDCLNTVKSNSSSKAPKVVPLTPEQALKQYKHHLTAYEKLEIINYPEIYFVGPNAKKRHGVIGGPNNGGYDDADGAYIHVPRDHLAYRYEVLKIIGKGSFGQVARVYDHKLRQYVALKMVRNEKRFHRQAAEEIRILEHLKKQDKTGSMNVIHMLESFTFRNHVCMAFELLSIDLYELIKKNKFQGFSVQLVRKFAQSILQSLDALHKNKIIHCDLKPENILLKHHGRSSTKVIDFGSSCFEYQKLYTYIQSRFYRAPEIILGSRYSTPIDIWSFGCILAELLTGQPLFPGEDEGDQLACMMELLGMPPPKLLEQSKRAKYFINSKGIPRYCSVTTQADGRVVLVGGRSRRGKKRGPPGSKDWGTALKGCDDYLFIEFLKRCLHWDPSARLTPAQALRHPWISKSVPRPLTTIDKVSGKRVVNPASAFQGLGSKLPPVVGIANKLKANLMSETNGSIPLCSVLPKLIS
Outline: (§1)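 Kinase panel of 124 kinases; single test concentration of 1 μM.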

[10] = molecular target: Dual specificity tyrosine-phosphorylation-regulated kinase 1A (Homo sapiens) (UniProt Q13627); test: Inhibition of Dyrk1A (unknown origin) at 1 uM; outline: as §1
[11] = molecular target: T3, Dual specificity tyrosine-phosphorylation-regulated kinase 2 (Homo sapiens) (UniProt Q92630); test: Inhibition of Dyrk2 (unknown origin) at 1 uM; outline: as §1
T3 sequence (whole entry): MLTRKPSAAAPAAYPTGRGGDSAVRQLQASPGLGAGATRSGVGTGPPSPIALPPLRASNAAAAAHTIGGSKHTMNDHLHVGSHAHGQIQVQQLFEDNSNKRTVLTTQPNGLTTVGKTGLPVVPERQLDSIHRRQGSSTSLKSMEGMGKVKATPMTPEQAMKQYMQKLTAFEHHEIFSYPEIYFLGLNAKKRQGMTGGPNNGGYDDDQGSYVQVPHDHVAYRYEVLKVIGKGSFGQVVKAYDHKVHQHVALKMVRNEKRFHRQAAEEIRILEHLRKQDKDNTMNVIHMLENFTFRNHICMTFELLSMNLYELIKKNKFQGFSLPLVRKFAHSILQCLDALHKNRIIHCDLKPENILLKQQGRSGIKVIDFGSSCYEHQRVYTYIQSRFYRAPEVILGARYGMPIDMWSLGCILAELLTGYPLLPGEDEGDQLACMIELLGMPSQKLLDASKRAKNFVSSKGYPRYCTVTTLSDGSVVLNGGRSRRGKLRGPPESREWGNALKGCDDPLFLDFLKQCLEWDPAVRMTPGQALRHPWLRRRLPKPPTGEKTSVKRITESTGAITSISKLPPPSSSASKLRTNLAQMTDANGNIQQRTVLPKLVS

[12] = molecular target: T4, Dual specificity protein kinase TTK (Homo sapiens, UniProt P33981); test: Inhibition of human wild-type TTK (514 to 795) expressed in insect sf9 cells
T4 sequence (P33981 whole entry): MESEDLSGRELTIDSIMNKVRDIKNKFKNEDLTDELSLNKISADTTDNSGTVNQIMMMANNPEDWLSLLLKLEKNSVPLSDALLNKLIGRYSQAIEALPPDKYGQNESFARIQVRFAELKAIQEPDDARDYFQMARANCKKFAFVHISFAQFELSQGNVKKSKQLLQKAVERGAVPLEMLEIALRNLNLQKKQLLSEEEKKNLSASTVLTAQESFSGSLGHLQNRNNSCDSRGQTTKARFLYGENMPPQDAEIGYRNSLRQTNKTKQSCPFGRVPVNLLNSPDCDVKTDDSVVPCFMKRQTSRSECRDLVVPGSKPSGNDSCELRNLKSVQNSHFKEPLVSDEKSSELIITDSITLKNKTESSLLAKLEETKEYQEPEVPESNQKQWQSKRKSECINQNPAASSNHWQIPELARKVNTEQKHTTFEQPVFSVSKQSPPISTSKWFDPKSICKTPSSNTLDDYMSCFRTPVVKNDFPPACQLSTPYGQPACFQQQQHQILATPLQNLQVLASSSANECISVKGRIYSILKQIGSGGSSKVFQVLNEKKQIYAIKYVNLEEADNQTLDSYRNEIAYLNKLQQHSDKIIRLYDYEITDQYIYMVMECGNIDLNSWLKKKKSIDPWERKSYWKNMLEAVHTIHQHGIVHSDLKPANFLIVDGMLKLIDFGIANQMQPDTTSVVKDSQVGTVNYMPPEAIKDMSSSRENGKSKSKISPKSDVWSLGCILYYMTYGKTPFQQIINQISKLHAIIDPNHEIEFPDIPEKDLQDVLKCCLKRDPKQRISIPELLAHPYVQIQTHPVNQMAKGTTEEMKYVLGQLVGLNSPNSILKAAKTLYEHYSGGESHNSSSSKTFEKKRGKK

A-375 = test: Cytotoxicity against human A375 cells at 1.33 uM after 72 hrs by calcein green AM/propidium iodide staining-based assay in presence of AZD6244 relative to control; assay type: functional, cell-based
Outline: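 A375 melanoma cells treated with AZD6244 with or without Dyrk1B inhibitor at 1.33 μM for 72 h. Viability by calcein green AM and propidium iodide staining; percentage of dead cells is mean and SEM of at least two separate experiments.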

[13] = Clearance in Wistar Han rat blood at 2 umol/kg; assay type: ADME, tissue-based; details: whole blood
Homo sapiens = organism: Homo sapiens; test: Selectivity ratio of IC50 for human recombinant N-terminal His6-tagged IGF-1R to IC50 for recombinant Dyrk1B (unknown origin)
[14] = molecular target: T5, Dual specificity tyrosine-phosphorylation-regulated kinase 4 (Homo sapiens, UniProt Q9NR20); test: Inhibition of GST-tagged Dyrk4 (unknown origin) expressed in Escherichia coli using [33P]ATP[gammaP]/DYRKtide as substrate after 5 mins by liquid scintillation counting analysis
T5 sequence (Q9NR20 whole entry): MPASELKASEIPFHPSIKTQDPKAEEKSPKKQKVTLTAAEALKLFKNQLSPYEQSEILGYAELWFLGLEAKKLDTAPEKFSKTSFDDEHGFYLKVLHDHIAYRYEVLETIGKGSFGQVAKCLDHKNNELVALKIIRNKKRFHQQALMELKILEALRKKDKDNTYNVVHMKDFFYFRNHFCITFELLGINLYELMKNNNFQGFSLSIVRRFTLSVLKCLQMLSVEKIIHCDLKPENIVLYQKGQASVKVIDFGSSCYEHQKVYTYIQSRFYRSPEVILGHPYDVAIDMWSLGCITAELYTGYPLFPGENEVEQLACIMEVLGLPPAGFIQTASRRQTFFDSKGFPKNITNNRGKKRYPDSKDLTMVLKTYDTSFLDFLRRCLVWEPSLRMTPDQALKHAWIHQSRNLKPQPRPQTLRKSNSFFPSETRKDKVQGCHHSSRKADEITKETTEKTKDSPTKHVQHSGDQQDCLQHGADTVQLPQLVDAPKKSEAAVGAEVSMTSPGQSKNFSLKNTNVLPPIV

[15] = molecular target: T6, Dual specificity tyrosine-phosphorylation-regulated kinase 2 (Homo sapiens, UniProt Q92630); test: Inhibition of GST-tagged Dyrk2 (unknown origin) expressed in Escherichia coli using [33P]ATP[gammaP]/DYRKtide as substrate after 5 mins by liquid scintillation counting analysis
T6 sequence (Q92630 whole entry): T3 sequence (whole entry)

Insulin-like growth factor 1 receptor, sequence (P08069 31-736 limits assumed): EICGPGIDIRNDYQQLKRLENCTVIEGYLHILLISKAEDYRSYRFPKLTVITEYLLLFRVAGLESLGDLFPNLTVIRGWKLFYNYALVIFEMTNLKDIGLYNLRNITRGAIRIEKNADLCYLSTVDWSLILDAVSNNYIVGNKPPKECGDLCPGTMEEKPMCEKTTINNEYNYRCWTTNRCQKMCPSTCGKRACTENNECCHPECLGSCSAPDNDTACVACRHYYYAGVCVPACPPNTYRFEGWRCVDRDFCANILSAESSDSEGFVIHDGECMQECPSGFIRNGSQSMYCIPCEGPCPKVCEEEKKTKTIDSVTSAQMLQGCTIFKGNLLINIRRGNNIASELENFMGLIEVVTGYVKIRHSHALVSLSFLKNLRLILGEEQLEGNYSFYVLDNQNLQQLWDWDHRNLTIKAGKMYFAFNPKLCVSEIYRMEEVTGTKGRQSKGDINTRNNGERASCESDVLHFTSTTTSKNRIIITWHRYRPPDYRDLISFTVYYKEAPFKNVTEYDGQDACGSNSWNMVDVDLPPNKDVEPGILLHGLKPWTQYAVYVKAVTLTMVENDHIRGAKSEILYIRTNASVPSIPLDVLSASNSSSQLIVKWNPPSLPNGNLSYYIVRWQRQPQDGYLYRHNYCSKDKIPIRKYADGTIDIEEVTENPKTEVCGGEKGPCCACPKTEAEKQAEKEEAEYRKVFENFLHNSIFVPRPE
Insulin-like growth factor 1 receptor, sequence (P08069 741-1367 limits assumed): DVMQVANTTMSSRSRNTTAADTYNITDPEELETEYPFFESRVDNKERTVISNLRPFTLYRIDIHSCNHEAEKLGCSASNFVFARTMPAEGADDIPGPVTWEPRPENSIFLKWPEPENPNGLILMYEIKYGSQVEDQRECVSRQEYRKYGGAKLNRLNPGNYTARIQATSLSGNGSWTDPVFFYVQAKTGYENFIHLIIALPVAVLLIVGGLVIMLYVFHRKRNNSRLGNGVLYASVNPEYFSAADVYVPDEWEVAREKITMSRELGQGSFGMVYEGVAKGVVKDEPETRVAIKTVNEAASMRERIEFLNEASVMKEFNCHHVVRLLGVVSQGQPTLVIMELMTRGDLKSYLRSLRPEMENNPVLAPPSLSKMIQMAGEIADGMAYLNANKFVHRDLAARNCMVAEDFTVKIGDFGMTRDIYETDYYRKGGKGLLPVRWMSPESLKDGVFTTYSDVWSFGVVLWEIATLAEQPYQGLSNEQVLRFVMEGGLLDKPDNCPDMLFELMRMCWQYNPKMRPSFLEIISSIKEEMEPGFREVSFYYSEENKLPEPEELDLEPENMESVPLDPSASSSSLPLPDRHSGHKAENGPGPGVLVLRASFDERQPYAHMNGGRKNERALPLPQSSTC
T1 sequence (Q9Y463 whole entry): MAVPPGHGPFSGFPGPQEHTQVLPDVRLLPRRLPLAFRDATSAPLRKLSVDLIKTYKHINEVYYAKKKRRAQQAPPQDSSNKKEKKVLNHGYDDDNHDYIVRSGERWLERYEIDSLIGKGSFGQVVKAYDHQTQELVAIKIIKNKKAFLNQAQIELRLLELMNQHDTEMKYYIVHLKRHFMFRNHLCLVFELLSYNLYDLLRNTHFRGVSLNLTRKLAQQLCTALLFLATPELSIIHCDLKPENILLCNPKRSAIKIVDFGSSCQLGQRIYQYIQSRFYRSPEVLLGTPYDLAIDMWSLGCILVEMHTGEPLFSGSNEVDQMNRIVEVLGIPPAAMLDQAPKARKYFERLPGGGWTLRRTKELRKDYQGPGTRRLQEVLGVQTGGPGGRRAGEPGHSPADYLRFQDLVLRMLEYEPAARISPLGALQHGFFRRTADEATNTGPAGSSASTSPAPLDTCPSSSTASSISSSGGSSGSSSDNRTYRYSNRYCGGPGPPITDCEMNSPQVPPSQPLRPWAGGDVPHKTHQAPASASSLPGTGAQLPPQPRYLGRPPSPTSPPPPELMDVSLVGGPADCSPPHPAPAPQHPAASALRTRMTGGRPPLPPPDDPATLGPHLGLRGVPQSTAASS

| SMILES | pIC50 [1] | hepatocyte CLint [2] | clearance [3] | pIC50 [4] | pIC50 [5] | pIC50 [6] | other results |
| --- | --- | --- | --- | --- | --- | --- | --- |
| COc1cc(N2CCN(C)CC2)ccc1Nc1nccc(-c2cn(C)c3c(C)nccc23)n1 | 6.77 | 6 µL/min/1e6 cells | 24 mL/min/kg | 5.50 | 4.86 | 8.05 | solubility [7]: 4 µM (≈ 1.77 µg/mL); bioavailability [8]: 14% |
| COc1cc(N2CCN(C)CC2)ccc1Nc1nccc(-c2c[nH]c3cnccc23)n1 | 7.07 | 21 µL/min/1e6 cells | – | 5.83 | 5.74 | 8.40 | inhibition [9]: 83%; inhibition [10]: 90%; inhibition [11]: 92% |
| CN1CCN(c2ccc(Nc3cc(-c4c[nH]c5cnccc45)ncn3)cc2)CC1 | 6.34 | 13 µL/min/1e6 cells | 179 mL/min/kg | < 4.00 | 6.24 | 8.70 | – |
| O=C(NC1CCCC1)c1ccc(-c2nccc(-c3c[nH]c4cnccc34)n2)cc1 | – | 32 µL/min/1e6 cells | – | 4.17 | 4.34 | 7.01 | – |
| C(=C\c1nccc(-c2c[nH]c3cnccc23)n1)/c1ccccc1 | 6.72 | – | – | 4.33 | 5.29 | 8.15 | Activity (A-375): inactive |
| COc1cc(N2CCN(C)CC2)ccc1Nc1nccc(-c2c[nH]c3c(C)nccc23)n1 | 7.08 | < 5 µL/min/1e6 cells | 38 mL/min/kg | 7.29 | 4.76 | 8.30 | bioavailability [8]: 0% |
| COc1cc(N2CCN(C(C)=O)CC2)ccc1Nc1cc(-c2cn(C)c3cnccc23)ncn1 | – | 11 µL/min/1e6 cells | 16 mL/min/kg | < 4.00 | 4.83 | 7.47 | solubility [7]: 53 µM (≈ 24.2 µg/mL); bioavailability [8]: 5% |
| O=C(NC1CCCC1)c1ccc(-c2cc(-c3cc4c([nH]3)CCNC4=O)ccn2)cc1 | – | – | – | – | – | 7.37 | – |
| COc1ccc2c(c1)[nH]c1c(C)nccc12 [HARMINE] | – | – | – | – | – | – | pIC50 [14]: 4.13; pIC50 [15]: 5.70 |
| COc1cc(N2CCN(C(C)=O)CC2)ccc1Nc1cc(-c2c[nH]c3cnccc23)ncn1 | – | 9 µL/min/1e6 cells | 239 mL/min/kg | 4.39 | 4.85 | 7.80 | – |

More lines, main results first:

| pIC50 [1] | hepatocyte CLint [2] | clearance [3] | pIC50 [4] | pIC50 [5] | pIC50 [6] | SMILES | other results |
| --- | --- | --- | --- | --- | --- | --- | --- |
| 6.55 | 11 µL/min/1e6 cells | 375 mL/min/kg | 4.47 | 4.91 | 9.00 | COc1cc(N2CCN(C)CC2)ccc1Nc1cc(-c2c[nH]c3cnccc23)ncn1 | – |
| – | – | – | 7.52 | 7.70 | 7.60 | CN1CCN(c2ccc(Nc3ncc(Cl)c(-c4c[nH]c5cnccc45)n3)cc2)CC1 | – |
| – | 6 µL/min/1e6 cells | – | 7.14 | 4.98 | 8.40 | COc1cc(N2CCN(C)CC2)ccc1Nc1nccc(-c2c[nH]c3cnc(C)cc23)n1 | – |
| 6.42 | – | – | 5.10 | 6.50 | 8.52 | c1cc2c(-c3ccnc4[nH]ccc34)c[nH]c2cn1 | – |
| 5.67 | 9 µL/min/1e6 cells | 24 mL/min/kg | < 4.54 | < 4.00 | 7.85 | Cc1nccc2c(-c3ccnc(-c4ccc(S(C)(=O)=O)cc4)n3)c[nH]c12 | bioavailability [8]: 4% |
| – | – | – | 5.48 | – | 6.85 | COc1cc(OC2CCN(C)CC2)ccc1Nc1nccc(-c2c[nH]c3cnccc23)n1 | pIC50 [12]: 7.70 |
| 6.05 | 129 µL/min/1e6 cells | – | < 4.00 | 4.77 | 7.68 | CS(=O)(=O)c1ccc(-c2nccc(-c3c[nH]c4cnccc34)n2)cc1 | bioavailability [8]: 0% |
| 5.00 | 49 µL/min/1e6 cells | – | 5.62 | 4.48 | 7.07 | CN1CCN(c2ccc(Nc3cc(-c4c[nH]c5ccccc45)ncn3)cc2)CC1 | clearance [13]: 42 mL/min/kg; Ratio IC50 (Homo sapiens): 28; bioavailability [8]: 13% |
| 5.51 | – | – | < 4.00 | 4.42 | 7.77 | Cc1nccc(-c2c[nH]c3cnccc23)n1 | – |
| – | < 1 µL/min/1e6 cells | 137 mL/min/kg | 6.02 | 5.70 | 8.05 | COc1cc(N2CCN(C(C)=O)CC2)ccc1Nc1nccc(-c2c[nH]c3cnccc23)n1 | – |
| 6.71 | – | – | < 4.00 | 4.25 | 8.15 | Cc1nccc(-c2cn(Cc3ccccc3)c3cnccc23)n1 | Activity (A-375): inactive |
